# Screens as filed in PubChem BioAssay.
# A selection: hits, their analogues and other compounds. The true share with any hit is near 4.1%.
# KCNQ1 pot: potentiators or activators of human KCNQ1 potassium channel; P51787; CHO-K1 KCNQ1, thallium flux FluxOR fluorescence; hits give high values; B-score at 10 µM; 310,000 tested, 0.35% active;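 active = fluorescence ratio B-score, a plate-corrected score, at least three library SD, with initial intensity B-score within 5 SD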
#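 Material: CHO-K1 cells stably expressing KCNQ1. Medium: assay buffer for compound exposure, DMSO matched across wells. Reagent: K+/Tl+ depolarizing stimulus. Compound dosing: single-concentration screen. Times: 37 °C overnight plating, 90-min dark dye load, 20-min compound pretreatment. Technique: FluxOR Tl+ flux fluorescence.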
# KCNQ1 inh: blocks the human KCNQ1 potassium channel; P51787; CHO-K1 KCNQ1, FluxOR thallium flux fluorescence; hits give high values; B-score at 10 µM; 310,000 tested, 1.3% active;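 active = compounds whose thallium flux B-score, printed positive for inhibition, exceeds three library SD while starting fluorescence stays within three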;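 note: channel opened by potassium depolarization with thallium stimulus after 20 min compound exposure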
# KCNK3 block: human KCNK3 channel inhibition, primary screen; O14649; CHO-KCNK3 thallium flux, FluxOR fluorescence; hits give low values; 340,000 tested, 0.84% active; B-score at 10 µM;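 active = B-score under library mean minus 4 SD, starting fluorescence ratio at most library mean plus 5 SD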;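 note: more negative B-score means stronger inhibition of thallium flux through KCNK3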
# KCC2 mod: modulators of human KCC2 chloride dependent transport; KCC2 cells, thallium flux FluoZin-2 fluorescence; B-score of Tl+ flux slope (higher = more flux/activation; lower = inhibition) at 10 µM; 190,000 tested, 2.2% active; AID 1456; Q9H2X9;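 active = thallium flux slope and its plate-corrected score both differing from the plate sample mean at a set confidence after two filtering rounds, in either direction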;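 note: slope of fluorescence scaled to starting intensity during 10 to 20 s after thallium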
# KCNK9 inh: human KCNK9 channel inhibition. Q9NPC2. B-score at 10 µM. AID 488922. 310,000 tested, 1.2% active. HEK293 KCNK9, FluxOR thallium flux fluorescence; hits give low values;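 active = ratio B-score over 3 SD below the library mean, with starting fluorescence within 5 SD of its mean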;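 note: negative B-score means less thallium flux so channel inhibition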
# Target sequence (Q9NPC2 whole entry, looked up): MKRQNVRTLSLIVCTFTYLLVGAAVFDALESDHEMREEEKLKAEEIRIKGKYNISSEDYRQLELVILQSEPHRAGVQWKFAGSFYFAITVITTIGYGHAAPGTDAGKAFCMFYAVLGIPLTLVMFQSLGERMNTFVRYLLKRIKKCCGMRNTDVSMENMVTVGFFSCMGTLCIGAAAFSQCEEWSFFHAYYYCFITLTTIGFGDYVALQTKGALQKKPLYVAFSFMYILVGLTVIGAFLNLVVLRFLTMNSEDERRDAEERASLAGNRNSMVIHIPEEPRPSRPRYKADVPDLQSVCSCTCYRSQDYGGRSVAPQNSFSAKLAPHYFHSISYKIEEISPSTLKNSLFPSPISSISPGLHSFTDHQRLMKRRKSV
# hERG rescue: compounds protecting human hERG from proarrhythmic drug block; Q12809; CHO-hERG, FluxOR thallium flux, dofetilide IC70 present; activation (rescue from dofetilide block), less the hit threshold, % at 10 µM; 310,000 tested, 0.51% active; AID 1511;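 active = activation above the mean of controls blocked by dofetilide plus 5 SD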;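 note: thallium influx through hERG after potassium depolarization seen as dye fluorescence rise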
# KCNK9 block conf: confirmation of human KCNK9 potassium channel inhibitors; shares compounds with KCNK9 inh; HEK293 KCNK9 cells, FluxOR thallium flux fluorescence; inhibition, % at 10 µM; 4,900 tested, 43% active; AID 492992;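 active = thallium signal inhibited by more than 5 SD of the compound-free buffer control wells, on both duplicate plates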;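 note: 0% = assay buffer control wells without compound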
# Kir21 sel: selectivity of KCNK9 modulators against mouse Kir2.1; shares compounds with KCNK9 inh; 4,900 tested, 4% active; inhibition, % at 10 µM; Kir2.1 cells, FluxOR thallium flux fluorescence;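 active = thallium signal drop more than 5 SD beyond the mean of the no-compound control wells, seen in both duplicate plates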;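 note: signal is fluorescence rise after thallium addition divided by baseline fluorescence; plate controls were assay buffer only for no effect and full block by chlorpromazine control for full effect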
# KCNK9 uninduced: second check of KCNK9 modulator effects in non-induced HEK293 cells. shares compounds with KCNK9 inh. FluxOR thallium flux. inhibition, % at 10 µM. 4,900 tested, 40% active. AID 492997;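 active = thallium signal drop beyond 5 SD of the untreated control mean, on both duplicate plates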;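 note: plate controls were buffer only IC0 wells for no effect and SID17386958 at its maximal inhibitory level for full effect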
# KCNK3 confirm: confirmation of human KCNK3 two-pore domain potassium channel inhibitors | 2,400 tested, 99% active | shares compounds with KCNK3 block | ratio percent of control, % at 10 µM | AID 651638 | CHO-KCNK3 thallium flux, FluxOR fluorescence; 0% buffer, 100% carvedilol maximal block;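 active = ratio percent of control, averaged over triplicates, above buffer control mean plus 5 SD, cut at about 64% in these data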;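 note: ratio is the fluorescence rise from min to max over baseline after thallium stimulus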
# KCNK3 noninduced: activity in cells without induced KCNK3 expression; non-induced KCNK3 parental cells, FluxOR thallium flux; hits give low values; 2,400 tested, 40% active; shares compounds with KCNK3 block; thallium flux ratio (lower = more inhibition) at 10 µM;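 active = thallium flux ratio, averaged over three wells, more than 5 SD below the buffer control mean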;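 note: host cells are CHO cells without KCNK3 induction; ratio is peak minus trough fluorescence over baseline then normalized to buffer controls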
# An asterisk follows results filed as active; i = inactive; · = no result given.
SMILES,KCNQ1 pot,KCNQ1 inh,KCNK3 block,KCC2 mod,KCNK9 inh,hERG rescue,KCNK9 block conf,Kir21 sel,KCNK9 uninduced,KCNK3 confirm,KCNK3 noninduced
Cn1nnc(NC(=S)NC(=O)c2cccs2)n1,i,i,i,0.765,i,-5.3,·,·,·,·,·
COc1ccccc1C1CCN(c2cc(O)ccc2[N+](=O)[O-])CC1,i,11*,-10.4*,·,-10.9*,-12.7,55.0%*,i,44.5%*,110.7*,i
COc1cccc(C(=O)Nc2cccc(-c3nnc(-c4ccccc4)o3)c2)c1,i,i,-10.2*,·,-8.43*,-16.0,46.5%*,i,30.0%*,103.0*,0.154*
COc1cc(/C=C2\C(=N)N3N=C(S(C)(=O)=O)SC3=NC2=O)cc(OC)c1OCCOc1ccc(C)cc1,i,i,-12.1*,·,i,-33.2,i,i,i,99.0*,0.136*
CC(C)(C)OC(=O)C[C@@H]1C/C=C\C[C@@H](CC(=O)NCCO)C(=O)NC[C@H](c2ccccc2)OC1=O,·,·,i,·,·,·,·,·,·,·,·
CS(=O)(=O)N(CC(=O)Nc1ccc2c(c1)OCO2)c1ccc2c(c1)OCO2,i,i,i,-1.8,i,-2.7,·,·,·,·,·
CC1CC(C)CN(C(=O)CCNC(=O)c2ccccc2Cl)C1 (stereo not drawn),i,i,i,·,i,-5.1,·,·,·,·,·
CC1CCC(C(C)C)C(OC(=O)COC(=O)c2cccn2C)C1 (stereo not drawn),i,i,-8.76*,-0.929,-12.7*,-20.7,59.0%*,i,27.0%*,107.7*,i
CCCc1cc(C(=O)Cc2ccc(F)cc2)c(O)cc1O,i,i,-8.79*,-1.63,-10.3*,-24.7,60.5%*,i,37.5%*,107.7*,i
CCOc1ccccc1NC(=O)c1ccc2ccccc2c1,i,i,-9.74*,·,-10.6*,-8.2,63.5%*,i,32.5%*,113.0*,i
O=C1N(c2ccccc2)C(c2ccc(Cl)cc2)N2CCCN12 (stereo not drawn),i,i,i,1.05,i,-9.3,·,·,·,·,·
Cc1cccc(NC(=O)COC(=O)C2COc3ccccc3O2)c1C (stereo not drawn),·,·,i,·,·,·,·,·,·,·,·
CCOC(=O)C1=C(CSc2nc(CC)c(C)cc2C#N)OC(N)=C(C#N)C1c1ccc(OC)cc1 (stereo not drawn),i,i,-9.18*,1.54,-9.72*,-9.3,54.5%*,i,45.0%*,112.0*,0.152*
COc1cc2c(c3oc(-c4ccccc4)cc(=O)c13)C=CC(C)(C)O2,i,i,-8.8*,-0.244,-9.36*,-10.2,43.5%*,i,i,122.3*,0.145*
O=C(Nc1ccc(C(=O)O)cc1)Nc1ccc([N+](=O)[O-])cc1,i,i,i,·,i,-6.2,·,·,·,·,·
CCOc1ccccc1N(C)C(=O)Cn1ncc2c([nH]c3ccc(C)cc32)c1=O,i,i,i,·,i,-6.3,·,·,·,·,·
CCCN(/C=N/c1sc2c(c1C#N)CCCCC2)CCC,i,i,-10.9*,0.0863,-19.4*,-19.6,69.0%*,i,47.5%*,105.0*,i
CC(OC(=O)CCCN=C1NS(=O)(=O)c2ccccc21)C(=O)Nc1ccc(F)cc1Cl (stereo not drawn),i,i,i,·,i,-13.2,·,·,·,·,·
COc1ccc(/C(C#N)=C/c2c(-c3ccc(Cl)cc3)nc3c(C)cccn23)cc1,i,i,-10.2*,0.505,-11.4*,-11.2,42.0%*,i,29.0%*,100.7*,0.146*
FC(F)(F)c1ccc2c(c1)N1CCCC1CN2 (stereo not drawn),i,i,i,·,i,-10.2,·,·,·,·,·
COc1ccccc1CNC(=O)c1csc(Cc2ccc(Cl)cc2)n1,i,i,-13.4*,·,i,-10.2,i,i,26.0%*,122.3*,0.136*
O=C(CCC(=O)c1ccccc1)NC1CCCN(Cc2ccccc2F)C1 (stereo not drawn),i,i,i,·,i,-2.1,·,·,·,·,·
COc1cc(/C=C2\C(=N)N3N=C(S(C)(=O)=O)SC3=NC2=O)ccc1OCCOc1ccc(C)cc1,i,10*,-9.06*,·,i,0.1,i,i,i,75.3*,0.158*
CC(CCc1ccccc1)NC(=O)COC(=O)C1CCC(C(C)(C)C)CC1 (stereo not drawn),i,i,i,-1.49,i,-10.4,i,i,i,·,·
CCSc1nc2ccccc2n1CCOc1ccccc1,i,i,-10.9*,·,-12.4*,-3.2,28.5%*,i,29.5%*,120.3*,i
SMILES,KCNQ1 pot,KCNQ1 inh,KCNK3 block,KCC2 mod,KCNK9 inh,hERG rescue,KCNK9 block conf,Kir21 sel,KCNK9 uninduced,KCNK3 confirm,KCNK3 noninduced
Cc1nnc(SCC(=O)NC2CCCC2)n1C(C)C,i,i,i,·,i,-10.9,·,·,·,·,·
S=C(Nc1ccc2nsnc2c1)NC1CCCCC1,i,i,i,0.158,i,-12.7,·,·,·,·,·
COc1ccc(NS(=O)(=O)c2cc(C(=O)N(C)CCc3ccccn3)ccc2Cl)cc1,·,·,i,·,·,·,·,·,·,·,·
Cc1nn(Cc2ccc(C(=O)Nc3nc4c(C)cccc4s3)o2)c(C)c1Br,i,i,-9.92*,0.207,-13.5*,-2.4,43.5%*,i,i,87.7*,i
Cc1cccc(N2CCN(C3CCCCC3NS(=O)(=O)c3ccccc3)CC2C)c1 (stereo not drawn),i,i,-9.25*,·,-15.5*,-9.4,44.0%*,i,45.0%*,115.0*,0.153*
Cc1nnc(C)n1/N=C/c1c(O)ccc2ccccc12,i,i,i,·,i,-4.6,·,·,·,·,·
CCOC(=O)c1sc2ncnc(OC)c2c1C,i,i,i,·,i,-0.9,·,·,·,·,·
Cn1cc(CN2CCN(c3ccc(Cl)cn3)CC2)c(-c2ccccc2F)n1,i,i,i,·,i,-15.6,i,i,i,·,·
Cc1cc(C)cc(-n2c(C)cc(/C=N/NC(=O)CSc3ncccn3)c2C)c1,i,i,-11.4*,·,-13.7*,-11.7,59.5%*,i,32.5%*,93.7*,i
